Measured values: ChEMBL document CHEMBL1125490, “3'-Spiro nucleosides, a new class of specific human immunodeficiency virus type 1 inhibitors: synthesis and antiviral activity of [2'-5'-bis-O-(tert-butyldimethylsilyl)-beta-D-xylo- and -ribofuranose]-3'-spiro-5"-[4"-amino-1",2"-oxathiole 2",2"-dioxide] (TSAO) pyrimidine nucleosides” (J Med Chem, 1992)
≈ marks a conversion by molar mass, not a printed value.

How the values were obtained:
[1] = tested on: Human immunodeficiency virus 1; assay: Concentration required to inhibit HIV-1 induced cytopathicity in human MT-4 lymphocyte cells.; type: functional, organism-based
Procedure, shortened: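 MT-4 cells at 5 × 10⁵/mL were infected with HIV-1 at 100 CCID₅₀ per mL of cell suspension, then mixed 1:1 with serial dilutions of compound. After 5 days, viable cells were counted by trypan blue staining. EC₅₀ was the concentration giving 50% protection against virus-induced loss of viable cells. Values are means of at least three to five independent experiments.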

[2] = tested on: MT4; assay: Concentration required to reduce human MT-4 cell viability by 50%.; type: functional
Procedure, shortened: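 Mock-infected MT-4 cells were cultured 5 days with serial dilutions of compound, and viable cells were counted by trypan blue staining. CC₅₀ was the concentration reducing viable cell number by 50%. Values are means of at least three to five independent experiments.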

[3] = tested on: MT4; assay: Ratio of effective concentration to that of cytotoxic concentration against HIV-1 induced cytopathogenicity in MT-4 cells; type: functional
[4] = Human immunodeficiency virus 1, Lymphocyte, read-out: EC50
[5] = Homo sapiens, MT4, read-out: CC50

SMILES	EC50 [1, 4] [µg/mL]	CC50 [2, 5] [µg/mL]	Selectivity index [3]	EC50 ([1]; lymphocyte) [µg/mL]	CC50 [2] [µg/mL]
Cc1cn([C@@H]2O[C@H](CO[Si](C)(C)C(C)(C)C)[C@@]3(OS(=O)(=O)C=C3N)[C@H]2O[Si](C)(C)C(C)(C)C)c(=O)[nH]c1=O	0.034 (≈ 0.0576 µM)	7.7 (≈ 13.1 µM)			
Cc1cn([C@@H]2O[C@H](CO[Si](C)(C)C(C)(C)C)[C@]3(OS(=O)(=O)C=C3N)[C@H]2O[Si](C)(C)C(C)(C)C)c(=O)[nH]c1=O	> 4	18 (≈ 30.5 µM)	<4.5		
Cc1cn([C@@H]2O[C@H](CO[Si](C)(C)C(C)(C)C)[C@@](C#N)(OS(C)(=O)=O)[C@H]2O[Si](C)(C)C(C)(C)C)c(=O)[nH]c1=O	> 1.6	4.3 (≈ 7.29 µM)	<2.7		
NC1=CS(=O)(=O)O[C@]12[C@@H](CO)O[C@@H](n1ccc(=O)[nH]c1=O)[C@@H]2O	> 80	320 (≈ 921 µM)	<4		
Cc1cn([C@H]2C[C@]3(OS(=O)(=O)C=C3N)[C@@H](CO[Si](C)(C)C(C)(C)C)O2)c(=O)[nH]c1=O	> 0.8	1.5 (≈ 3.26 µM)	<1.9		
Cc1cn([C@@H]2O[C@H](CO[Si](C)(C)C(C)(C)C)[C@@]3(OS(=O)(=O)C=C3N)[C@H]2O)c(=O)[nH]c1=O	> 20	45 (≈ 94.6 µM)	<2.2		
CC(C)(C)[Si](C)(C)O[C@H]1[C@H](n2ccc(=O)[nH]c2=O)O[C@H](CO)[C@]12OS(=O)(=O)C=C2N	> 100	221 (≈ 479 µM)	<2		
Cc1cn([C@@H]2O[C@H](CO)[C@@]3(OS(=O)(=O)C=C3N)[C@H]2O[Si](C)(C)C(C)(C)C)c(=O)[nH]c1=O	> 40	106 (≈ 223 µM)	<2.6		
CC(=O)Nc1ccn([C@@H]2O[C@H](CO[Si](C)(C)C(C)(C)C)[C@]3(OS(=O)(=O)C=C3N)[C@H]2O[Si](C)(C)C(C)(C)C)c(=O)n1	> 4	7.1 (≈ 11.5 µM)	<1.8		
Cc1cn([C@@H]2O[C@H](CO)[C@@]3(OS(=O)(=O)C=C3N)[C@H]2O)c(=O)[nH]c1=O	> 100	> 100			
CC(=O)Nc1ccn([C@@H]2O[C@H](CO[Si](C)(C)C(C)(C)C)[C@@]3(OS(=O)(=O)C=C3N)[C@H]2O[Si](C)(C)C(C)(C)C)c(=O)n1	0.097 (≈ 0.157 µM)	7.5 (≈ 12.2 µM)	77		
Cc1cn([C@@H]2O[C@H](CO)[C@]3(OS(=O)(=O)C=C3N)[C@H]2O)c(=O)[nH]c1=O	> 500	> 500	<1		
CC(C)=CCN1Cc2cccc3[nH]c(=S)n(c23)C[C@@H]1C	0.021 (≈ 0.0731 µM)	> 20	>952		
CC(C)(C)[Si](C)(C)OC[C@H]1O[C@@H](n2ccc(=O)[nH]c2=O)[C@H](O[Si](C)(C)C(C)(C)C)C12OS(=O)(=O)C=C2N (stereo in doubt; 11b)			<2	> 1.6	3.1 (≈ 5.38 µM)
CC(C)(C)[Si](C)(C)OC[C@H]1O[C@@H](n2ccc(=O)[nH]c2=O)[C@H](O[Si](C)(C)C(C)(C)C)C12OS(=O)(=O)C=C2N (stereo in doubt; 12b)			73	0.114 (≈ 0.198 µM)	8.3 (≈ 14.4 µM)
Cc1c(Sc2ccccc2)n(COCCO)c(=O)[nH]c1=O [HEPT]	5.5 (≈ 17.8 µM)	> 200	>36		
Cc1ccnc2c1NC(=O)c1cccnc1N2C1CC1 [NEVIRAPINE]	0.038 (≈ 0.143 µM)	> 20	>526		
